# Test results from ChEMBL document CHEMBL4689842, “EUbOPEN Chemogenomics Library wave 1” (2021).
# Tested on: Fibroblast
# Assay: Multiplex assay against human fibroblast
# Type: toxicity, cell-based
# In short: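 Live cells carried four stains from seeding: Hoechst33342, BioTracker Green Microtubule Cytoskeleton Dye, MitoTracker Red and Annexin V Alexa Fluor 680. They were imaged on a CQ1 microscope at 37°C and 5% CO2 after compound addition. Using CellPathfinder machine-learning gating, cells were split into Hoechst high-intensity objects or normal cells, normal cells into healthy, pyknosed or fragmented nuclei, and pyknosed cells into mitotic or apoptotic; tubulin, mitochondrial-mass and membrane-permeability phenotypes are per cents of healthy-nucleus cells.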
# [1] = 12 h, 1 µM, compound concentration 1 uM, replicate 1
# [2] = 12 h, 1 µM, compound concentration 1 uM, replicate 2
# [3] = 12 h, 10 µM, compound concentration 10 uM, replicate 1
# [4] = 12 h, 10 µM, compound concentration 10 uM, replicate 2
# [5] = 24 h, 1 µM, compound concentration 1 uM, replicate 1
# [6] = 24 h, 1 µM, compound concentration 1 uM, replicate 2
# [7] = 24 h, 10 µM, compound concentration 10 uM, replicate 1
# [8] = 24 h, 10 µM, compound concentration 10 uM, replicate 2
# [9] = 48 h, 1 µM, compound concentration 1 uM, replicate 1
# [10] = 48 h, 1 µM, compound concentration 1 uM, replicate 2
# [11] = 48 h, 10 µM, compound concentration 10 uM, replicate 1
# [12] = 48 h, 10 µM, compound concentration 10 uM, replicate 2
smiles,measurement,setting,value
CC(=O)c1cc(-c2cc(C(=O)NC3CC3)ccc2C)c2ncccn12,Population Apoptotic (%),[1],68%
same,Population Fragmented Nuclei (%),[1],28%
same,Population Healthy Nuclei (%),[1],35%
same,Population Hoechst High Intensity Objects (%),[1],16%
same,Population Membrane Permeable-Phenotype (%),[1],42%
same,Population Mitochondria Different-Phenotype (%),[1],3%
same,Population Mitotic Cells (%),[1],31%
same,Population Normal (%),[1],83%
same,Population Pyknosed Nuclei (%),[1],36%
same,Population Tubulin-Different-Phenotype (%),[1],42%
same,Total Cell Count,[1],96
same,Population Apoptotic (%),[2],66%
same,Population Fragmented Nuclei (%),[2],8%
same,Population Healthy Nuclei (%),[2],85%
same,Population Hoechst High Intensity Objects (%),[2],7%
same,Population Membrane Permeable-Phenotype (%),[2],2%
same,Population Mitochondria Different-Phenotype (%),[2],7%
same,Population Mitotic Cells (%),[2],33%
same,Population Normal (%),[2],92%
same,Population Pyknosed Nuclei (%),[2],6%
same,Population Tubulin-Different-Phenotype (%),[2],19%
same,Total Cell Count,[2],73
same,Population Apoptotic (%),[3],60%
same,Population Fragmented Nuclei (%),[3],20%
same,Population Healthy Nuclei (%),[3],40%
same,Population Hoechst High Intensity Objects (%),[3],25%
same,Population Membrane Permeable-Phenotype (%),[3],30%
same,Population Mitochondria Different-Phenotype (%),[3],23%
same,Population Mitotic Cells (%),[3],39%
same,Population Normal (%),[3],75%
same,Population Pyknosed Nuclei (%),[3],39%
same,Population Tubulin-Different-Phenotype (%),[3],50%
same,Total Cell Count,[3],140
same,Population Fragmented Nuclei (%),[4],11%
same,Population Healthy Nuclei (%),[4],84%
same,Population Hoechst High Intensity Objects (%),[4],4%
same,Population Membrane Permeable-Phenotype (%),[4],3%
same,Population Mitochondria Different-Phenotype (%),[4],8%
same,Population Mitotic Cells (%),[4],40%
same,Population Normal (%),[4],95%
same,Population Pyknosed Nuclei (%),[4],5%
same,Population Tubulin-Different-Phenotype (%),[4],17%
same,Total Cell Count,[4],52
same,Population Apoptotic (%),[5],66%
same,Population Fragmented Nuclei (%),[5],25%
same,Population Healthy Nuclei (%),[5],45%
same,Population Hoechst High Intensity Objects (%),[5],15%
same,Population Membrane Permeable-Phenotype (%),[5],51%
same,Population Mitochondria Different-Phenotype (%),[5],7%
same,Population Mitotic Cells (%),[5],33%
same,Population Normal (%),[5],84%
same,Population Pyknosed Nuclei (%),[5],29%
same,Population Tubulin-Different-Phenotype (%),[5],43%
same,Total Cell Count,[5],108
same,Population Apoptotic (%),[6],0%
same,Population Fragmented Nuclei (%),[6],3%
same,Population Healthy Nuclei (%),[6],91%
same,Population Hoechst High Intensity Objects (%),[6],4%
same,Population Membrane Permeable-Phenotype (%),[6],3%
same,Population Mitochondria Different-Phenotype (%),[6],9%
same,Population Mitotic Cells (%),[6],100%
same,Population Normal (%),[6],95%
same,Population Pyknosed Nuclei (%),[6],5%
same,Population Tubulin-Different-Phenotype (%),[6],12%
same,Total Cell Count,[6],70
same,Population Apoptotic (%),[7],57%
same,Population Fragmented Nuclei (%),[7],21%
same,Population Healthy Nuclei (%),[7],47%
same,Population Hoechst High Intensity Objects (%),[7],15%
same,Population Membrane Permeable-Phenotype (%),[7],24%
same,Population Mitochondria Different-Phenotype (%),[7],9%
same,Population Mitotic Cells (%),[7],42%
same,Population Normal (%),[7],84%
same,Population Pyknosed Nuclei (%),[7],31%
same,Population Tubulin-Different-Phenotype (%),[7],65%
same,Total Cell Count,[7],151
same,Population Apoptotic (%),[8],48%
same,Population Fragmented Nuclei (%),[8],11%
same,Population Healthy Nuclei (%),[8],63%
same,Population Hoechst High Intensity Objects (%),[8],2%
same,Population Membrane Permeable-Phenotype (%),[8],8%
same,Population Mitochondria Different-Phenotype (%),[8],12%
same,Population Mitotic Cells (%),[8],51%
same,Population Normal (%),[8],97%
same,Population Pyknosed Nuclei (%),[8],24%
same,Population Tubulin-Different-Phenotype (%),[8],18%
same,Total Cell Count,[8],62
same,Population Apoptotic (%),[9],42%
same,Population Fragmented Nuclei (%),[9],40%
same,Population Healthy Nuclei (%),[9],46%
same,Population Hoechst High Intensity Objects (%),[9],10%
same,Population Membrane Permeable-Phenotype (%),[9],34%
same,Population Mitochondria Different-Phenotype (%),[9],2%
same,Population Mitotic Cells (%),[9],57%
same,Population Normal (%),[9],89%
same,Population Pyknosed Nuclei (%),[9],13%
same,Population Tubulin-Different-Phenotype (%),[9],20%
same,Total Cell Count,[9],119
same,Population Apoptotic (%),[10],33%
same,Population Fragmented Nuclei (%),[10],30%
same,Population Healthy Nuclei (%),[10],66%
same,Population Hoechst High Intensity Objects (%),[10],7%
same,Population Membrane Permeable-Phenotype (%),[10],12%
same,Population Mitochondria Different-Phenotype (%),[10],1%
same,Population Mitotic Cells (%),[10],66%
same,Population Normal (%),[10],92%
same,Population Pyknosed Nuclei (%),[10],3%
same,Population Tubulin-Different-Phenotype (%),[10],32%
same,Total Cell Count,[10],101
same,Population Apoptotic (%),[11],52%
same,Population Fragmented Nuclei (%),[11],30%
same,Population Healthy Nuclei (%),[11],51%
same,Population Hoechst High Intensity Objects (%),[11],17%
same,Population Membrane Permeable-Phenotype (%),[11],27%
same,Population Mitochondria Different-Phenotype (%),[11],6%
same,Population Mitotic Cells (%),[11],47%
same,Population Normal (%),[11],82%
same,Population Pyknosed Nuclei (%),[11],17%
same,Population Tubulin-Different-Phenotype (%),[11],45%
same,Total Cell Count,[11],145
same,Population Apoptotic (%),[12],75%
same,Population Fragmented Nuclei (%),[12],26%
same,Population Healthy Nuclei (%),[12],69%
same,Population Hoechst High Intensity Objects (%),[12],9%
same,Population Membrane Permeable-Phenotype (%),[12],16%
same,Population Mitochondria Different-Phenotype (%),[12],8%
same,Population Mitotic Cells (%),[12],25%
same,Population Normal (%),[12],90%
same,Population Pyknosed Nuclei (%),[12],4%
same,Population Tubulin-Different-Phenotype (%),[12],35%
same,Total Cell Count,[12],107
